ADAM17 inh: ADAM17 inhibition, QFRET primary screen. P78536. recombinant ADAM17, EDANS/DABCYL FRET peptide cleavage. inhibition, % at 6.95 µM. 0.83% of 370,000 active. AID 720648;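 active = inhibition above the mean of compounds lying between control limits plus 3 SD, set per campaign, cut at about 8.5% in these data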;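 also: 0% = DMSO-only wells as the low control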
Target sequence (P78536 215-824 limits assumed): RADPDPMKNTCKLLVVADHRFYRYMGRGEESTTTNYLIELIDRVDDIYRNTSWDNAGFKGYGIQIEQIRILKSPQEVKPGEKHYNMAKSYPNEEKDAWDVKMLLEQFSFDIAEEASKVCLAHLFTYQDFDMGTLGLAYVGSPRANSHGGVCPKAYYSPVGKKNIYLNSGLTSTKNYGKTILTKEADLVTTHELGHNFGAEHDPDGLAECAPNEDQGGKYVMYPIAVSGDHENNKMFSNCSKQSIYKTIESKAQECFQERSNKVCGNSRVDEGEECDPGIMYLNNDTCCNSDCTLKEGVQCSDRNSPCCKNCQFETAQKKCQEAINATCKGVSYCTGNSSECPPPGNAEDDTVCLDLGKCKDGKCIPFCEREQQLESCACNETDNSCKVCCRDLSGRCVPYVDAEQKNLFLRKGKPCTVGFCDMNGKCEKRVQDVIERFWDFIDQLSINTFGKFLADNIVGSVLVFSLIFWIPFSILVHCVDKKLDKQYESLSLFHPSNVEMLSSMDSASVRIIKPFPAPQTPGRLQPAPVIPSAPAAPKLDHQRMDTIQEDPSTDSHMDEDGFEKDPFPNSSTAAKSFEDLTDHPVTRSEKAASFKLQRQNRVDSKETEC
MPTP inh: permeability transition pore inhibition | isolated mouse mitochondria, Ca2+ swelling absorbance, 30 min | inhibition, % at 10 µM | 1.4% of 360,000 active;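 active = inhibition of 50% or more, scaled per plate between neutral and stimulator controls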;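 also: 0% = DMSO wells given calcium and 100% = 1 mM EGTA wells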
GRIN3A LBD mod: modulates the human NR3A ligand-binding domain | 2.5% of 340,000 active | AID 1259313 | Tm shift relative to glycine control, % at 25 µM | NR3A LBD differential scanning fluorimetry, Tm shift; 0% = protein alone, 100% = glycine-bound protein;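 active = melting temperature shift of at least 10% of the positive control shift, at one fixed dose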
ADAM10 inh: inhibits human ADAM10; O14672; recombinant ADAM10, EDANS/DABCYL FRET peptide cleavage, 3 h; inhibition, % at 7 µM; 0.62% of 370,000 active; AID 720582;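 active = inhibition above a per-campaign cutoff equal to the mean of compounds falling between control-based bounds plus 3 SD, cut at about 20% in these data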;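 also: 0% = DMSO wells while the 100% control is not disclosed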
SKN-1 inh: C. elegans SKN-1 inhibition; C. elegans VP596 Pgst-4::GFP/RFP ratio, acrylamide-induced, 24 h; inhibition, % at 21.8 µM; AID 624304; 0.49% of 360,000 active;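 active = interference check ratio from 0.5 to 1.5 plus GFP to RFP signal ratio inhibition reaching or exceeding a fixed threshold, cut at about 30% in these data, passing the limit was not always enough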
MT1-MMP act inh: MT1-MMP (human) activation inhibition | P50281 | HT1080 RFP-PRO-GFP cells, GFP/RFP ratio fluorescence, overnight; percent of plate control window, DMSO zero | GFP/RFP ratio change, % at 20 µM | 0.061% of 360,000 active | AID 651647;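 active = GFP/RFP ratio change of at least 30% with cell ATP level not reduced by more than half and red fluorescence within 50% of control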
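Assay system: HT1080 cells carrying an RFP-PRO-GFP reporter | Dosing: Single dose of 20 µM compound, 1% DMSO final | Incubation: Cells overnight before dosing, compound overnight, 37 °C, 5% CO2 | Evaluation: GFP/RFP fluorescence ratio | Control set: DMSO and RFP-L50D-GFP cell wells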
MPTP counter: Rhodamine 123 counter-screen of mitochondrial pore hits; shares compounds with MPTP inh; isolated mitochondria, membrane potential, Rhodamine 123 fluorescence; inhibition, % at 10 µM; 78% of 5,000 active; AID 624504; in the data active = inhibition above about 22%;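 also: 0% = DMSO vehicle and 100% = positive control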
MPTP abs DR: dose response confirmation of mitochondrial permeability transition pore inhibitors | shares compounds with MPTP inh | isolated mitochondria swelling, absorbance | IC50, µM | 58% of 780 active | AID 651561; in the data active = IC50 below about 20 µM
MPTP counter DR: active in counter-screen for permeability transition pore inhibitors; IC50, µM; AID 651564; 49% of 780 active; shares compounds with MPTP inh; isolated mitochondria counterscreen, fluorescence read-out; in the data active = IC50 below about 80 µM
* = called active by the depositor. Only some compounds are listed: those with a hit (about 4.7% of all), similar ones and a draw of the others.

Results for CCn1c2ccccc2c2cc(NC(=O)CNCC3CCCO3)ccc21 (configuration not stated) ?
ADAM17 inh: -1.1; MPTP inh: 61.0*; GRIN3A LBD mod: 2.0; ADAM10 inh: -11.7; SKN-1 inh: 14.4; MT1-MMP act inh: -2.8; MPTP counter: -11.9; MPTP abs DR: inactive; MPTP counter DR: >80

Results for Cc1ccc(C)c(OCC(=O)Nc2nc3ccc([N+](=O)[O-])cc3s2)c1C ?
ADAM17 inh: 1.4; MPTP inh: 76.0*; GRIN3A LBD mod: -1.9; ADAM10 inh: 6.3; SKN-1 inh: 1.3; MT1-MMP act inh: -15.9; MPTP counter: 56.4*

How did Cc1ccc(-c2csc(NC(=O)CSc3nc(C)cs3)n2)cc1 do in these assays?
ADAM17 inh: 3.7; MPTP inh: 69.5*; GRIN3A LBD mod: -8.3; ADAM10 inh: 6.3; SKN-1 inh: 3.4; MT1-MMP act inh: 5.5; MPTP counter: 56.2*

What do the screens show for `C[C@@H](C(=O)NC1CCN(Cc2ccccc2)CC1)N1C(=O)N2CCc3c([nH]c4ccccc34)[C@@]2(C)C1=O`?
ADAM17 inh: 1.6; MPTP inh: -2.4; GRIN3A LBD mod: -0.5; ADAM10 inh: -5.6; SKN-1 inh: -1.6; MT1-MMP act inh: 1.1

How did Cc1nnc(SCC2=C(C(=O)O)N3C(=O)C(NC(=O)Cn4ncc(Cl)c4C)C3SC2)s1 (configuration not stated) do in these assays?
ADAM17 inh: -5.0; MPTP inh: -2.0; GRIN3A LBD mod: 0.4; ADAM10 inh: -2.8; SKN-1 inh: -0.8; MT1-MMP act inh: -4.6

Results for CCc1ccc(N/C(SC)=C(/C#N)C(N)=O)cc1 ?
MPTP inh: -0.7; GRIN3A LBD mod: -3.8; SKN-1 inh: 19.9; MT1-MMP act inh: 0.3

Results for COc1ccc(CC2(CO)CCN(CC3=Cc4cc(Cl)ccc4OC3)CC2)cc1 ?
ADAM17 inh: 3.9; MPTP inh: 97.4*; GRIN3A LBD mod: -3.8; ADAM10 inh: 7.5; SKN-1 inh: 6.1; MT1-MMP act inh: 0.0; MPTP counter: 106.8*

Results for CC1Oc2ccccc2C=C1/C=N/NC(=O)c1ccccc1 (configuration not stated) ?
ADAM17 inh: -103.5; MPTP inh: 8.9; GRIN3A LBD mod: -15.1; ADAM10 inh: -325.9; SKN-1 inh: 12.1; MT1-MMP act inh: -5.3

What do the screens show for `Cc1ccccc1Nc1nc2ccccc2s1`?
ADAM17 inh: 2.8; MPTP inh: -0.4; GRIN3A LBD mod: 5.4; ADAM10 inh: 11.3; SKN-1 inh: 13.4; MT1-MMP act inh: -2.4

What do the screens show for `COC(=O)c1ccc(CSc2ccccc2NC(=S)Nc2cccc(C(F)(F)F)c2)o1`?
ADAM17 inh: -0.2; MPTP inh: 86.3*; ADAM10 inh: 5.1; SKN-1 inh: -5.7; MT1-MMP act inh: 2.9; MPTP counter: 90.2*

Results for CS(=O)(=O)c1ccc2nc(NC(=O)Nc3cccc(Cl)c3)sc2c1 ?
ADAM17 inh: -3.6; MPTP inh: 88.6*; GRIN3A LBD mod: 22.0*; ADAM10 inh: -3.5; SKN-1 inh: -1.2; MT1-MMP act inh: -22.4; MPTP counter: 59.5*

How did O=[N+]([O-])c1ccc2cc[nH]c2c1 do in these assays?
ADAM17 inh: -5.2; MPTP inh: -1.4; GRIN3A LBD mod: -0.6; ADAM10 inh: -16.2; SKN-1 inh: 15.3; MT1-MMP act inh: 0.5

Results for Cc1ccc(Oc2ccc(S(=O)(=O)Nc3ccc(C(=O)O)cc3)cc2)cc1 ?
ADAM17 inh: -5.2; MPTP inh: -2.0; GRIN3A LBD mod: 0.5; ADAM10 inh: -2.1; SKN-1 inh: -12.1; MT1-MMP act inh: -0.5

What do the screens show for `C=CCOC(=O)C1=C(C)NC(SCC(=O)Nc2ccccc2)=C(C#N)C1c1ccco1` (configuration not stated)?
ADAM17 inh: -1.7; MPTP inh: 63.8*; GRIN3A LBD mod: 3.3; ADAM10 inh: -0.3; SKN-1 inh: 3.3; MT1-MMP act inh: -4.2; MPTP counter: 67.8*

How did CCOC(=O)c1c(C)[nH]c(C)c1C(=O)CSc1nc2ccccc2c(=O)n1-c1ccc(CC)cc1 do in these assays?
ADAM17 inh: 1.7; MPTP inh: 5.8; GRIN3A LBD mod: 2.4; ADAM10 inh: 0.9; SKN-1 inh: 13.6; MT1-MMP act inh: -22.4

Results for COC(=O)c1ccc(NC(=S)NCCc2ccccc2)cc1 ?
ADAM17 inh: 5.2; MPTP inh: 5.4; GRIN3A LBD mod: 0.4; ADAM10 inh: 0.3; SKN-1 inh: -5.8; MT1-MMP act inh: 12.2

What do the screens show for `Cc1nc(SCc2nc3ccc(C(F)(F)F)cc3[nH]2)c2oc3ccccc3c2n1`?
ADAM17 inh: 1.9; MPTP inh: 50.4*; GRIN3A LBD mod: 5.1; ADAM10 inh: -5.2; SKN-1 inh: 0.3; MT1-MMP act inh: -4.9; MPTP counter: 89.3*

Results for CCc1ccc(OCC(=O)NC(NC(=S)Nc2ccc(Cl)cc2)C(Cl)(Cl)Cl)cc1 (configuration not stated) ?
ADAM17 inh: -0.7; MPTP inh: 98.4*; GRIN3A LBD mod: 23.8*; ADAM10 inh: -2.2; SKN-1 inh: -1.4; MT1-MMP act inh: -14.7; MPTP counter: 81.1*

How did CCCCc1cc(=O)oc2cc(OCc3cc(OC)c(OC)c(OC)c3)c(Cl)cc12 do in these assays?
ADAM17 inh: -4.5; MPTP inh: 87.5*; GRIN3A LBD mod: 0.7; ADAM10 inh: -0.8; SKN-1 inh: 6.5; MT1-MMP act inh: 1.1; MPTP counter: -4.1; MPTP abs DR: 2.98*; MPTP counter DR: 5.05*

What do the screens show for `N#Cc1nccc2ccc(OCc3ccc(Br)cc3)cc12`?
ADAM17 inh: -1.9; MPTP inh: -2.3; ADAM10 inh: -11.2; SKN-1 inh: 17.8; MT1-MMP act inh: -1.3

Results for Cc1nc(SCc2nc3cc(Cl)c(F)cc3[nH]2)c2oc3ccccc3c2n1 ?
ADAM17 inh: -5.0; MPTP inh: 62.8*; GRIN3A LBD mod: 9.3; ADAM10 inh: -15.9; SKN-1 inh: 25.4; MT1-MMP act inh: -7.4; MPTP counter: 79.8*

Results for O=C(Nc1cccc(S(=O)(=O)Nc2ccccc2F)c1)c1ccco1 ?
ADAM17 inh: -1.9; MPTP inh: 0.9; GRIN3A LBD mod: 0.7; ADAM10 inh: -12.7; SKN-1 inh: 13.1; MT1-MMP act inh: -1.8

Results for COc1cccc(NC(=O)N[C@@H](Cc2ccccc2)C(=O)O)c1 ?
ADAM17 inh: -6.0; MPTP inh: 0.9; GRIN3A LBD mod: 0.8; ADAM10 inh: 1.9; SKN-1 inh: -6.2; MT1-MMP act inh: 7.8

Source: PubChem (several laboratories)
